We go through 29 compounds from ChEMBL document CHEMBL2010768, “Optimization of Potent Inhibitors of P. falciparum Dihydroorotate Dehydrogenase for the Treatment of Malaria” (ACS Med Chem Lett, 2011).

Usually IC50 stands for the point on the concentration scale where inhibition reaches its midpoint. Low values mean higher potency, high ones lower potency.

For data set [1], the system named is Plasmodium falciparum. Put plainly: Antiplasmodial activity against Plasmodium falciparum Dd2 infected in […] after 72 hrs by SYBR green assay. It is filed as functional, organism-based. As to conditions: Dd2, 72 h.
For data set [2], the system named is Plasmodium falciparum. The experiment in a line: Antiplasmodial activity against Plasmodium falciparum 3D7 infected in […] after 72 hrs by SYBR green assay. The class given is functional, organism-based. As to conditions: 3D7, 72 h.
The target of data set [3] is T1, Dihydroorotate dehydrogenase (Plasmodium falciparum, UniProt Q54A96).
T1 sequence (Q54A96 whole entry): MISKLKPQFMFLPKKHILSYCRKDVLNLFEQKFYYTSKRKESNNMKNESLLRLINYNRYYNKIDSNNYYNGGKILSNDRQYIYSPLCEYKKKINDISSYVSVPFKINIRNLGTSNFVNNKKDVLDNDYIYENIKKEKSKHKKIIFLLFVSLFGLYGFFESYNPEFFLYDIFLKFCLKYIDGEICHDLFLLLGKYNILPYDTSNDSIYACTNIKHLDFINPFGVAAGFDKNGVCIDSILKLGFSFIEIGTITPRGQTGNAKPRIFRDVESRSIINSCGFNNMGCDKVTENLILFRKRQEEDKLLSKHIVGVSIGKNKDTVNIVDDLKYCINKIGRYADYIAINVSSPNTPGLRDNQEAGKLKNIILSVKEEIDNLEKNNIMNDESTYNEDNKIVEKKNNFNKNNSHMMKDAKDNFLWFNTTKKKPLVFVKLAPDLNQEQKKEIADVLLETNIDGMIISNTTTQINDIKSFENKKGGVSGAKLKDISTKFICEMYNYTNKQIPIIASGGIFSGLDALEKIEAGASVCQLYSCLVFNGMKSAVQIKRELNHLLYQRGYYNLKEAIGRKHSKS
Put plainly: Inhibition of Plasmodium falciparum DHODH after 20 mins by 2,6-dichloroindophenol-reduction based assay.

Data set [4] is described as follows: Cytotoxicity against human RPTEC after 4 days by alamar blue assay. It is filed as cell-based. The settings on record: RPTEC cells, read-out: LC50. A general note: The colour change of resazurin is a common sign of viable cells or microbes.
For data set [5], the system named is Plasmodium vivax. Put plainly: Inhibition of Plasmodium vivax DHODH after 20 mins by 2,6-dichloroindophenol-reduction based assay.
Data set [6] concerns Plasmodium berghei. The experiment in a line: Inhibition of Plasmodium berghei DHODH after 20 mins by 2,6-dichloroindophenol-reduction based assay.
A short description of data set [7]: Clearance in human liver microsomes by LC-MS/MS analysis. It is filed as ADME, Microsome. Put shortly: (§1)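 Liver microsome incubation. Predicted clearance is derived from a well-stirred model corrected for microsomal and protein binding.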
(In general: Microsomes from liver hold many membrane-bound enzymes, among them those of drug oxidation.)

Data set [8] concerns the target Dihydroorotate dehydrogenase (quinone), mitochondrial (Homo sapiens, UniProt Q02127). The experiment in a line: Inhibition of human DHODH after 20 mins by 2,6-dichloroindophenol-reduction based assay.
The nature of data set [9]: Clearance in mouse liver microsomes by LC-MS/MS analysis. It is filed as ADME, Microsome. Put shortly: as §1

The structures appear in SMILES notation. Activity calls are given as the source filed them. The calls are words filed in the database; no cut-off is given here. Where only a bound is given, the exact number is not on record here.

Sequence of Dihydroorotate dehydrogenase (quinone), mitochondrial (Q02127 whole entry): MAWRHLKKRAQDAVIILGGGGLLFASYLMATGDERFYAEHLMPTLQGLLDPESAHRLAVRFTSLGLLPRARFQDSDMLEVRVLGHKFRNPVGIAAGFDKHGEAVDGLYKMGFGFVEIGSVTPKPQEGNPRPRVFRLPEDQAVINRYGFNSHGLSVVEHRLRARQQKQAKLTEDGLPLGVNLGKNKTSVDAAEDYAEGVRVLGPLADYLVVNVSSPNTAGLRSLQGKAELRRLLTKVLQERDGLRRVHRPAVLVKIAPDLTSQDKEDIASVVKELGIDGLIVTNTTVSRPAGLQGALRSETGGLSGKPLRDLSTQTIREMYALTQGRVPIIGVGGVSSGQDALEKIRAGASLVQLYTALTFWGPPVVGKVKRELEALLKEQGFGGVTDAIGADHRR

Turning to `NC(=O)c1ccc(-n2cnc3ccccc32)s1`, the IC50 in data set [1] was more than 30000 nM; in [2], more than 40000 nM; in data set [3], more than 30000 nM.

As to `O=C(NC1CCC1)c1ccc(-n2cnc3ccccc32)s1`, the CC50 at 96 h in data set [4] is more than 62000 nM. In addition, the IC50 in [1] turned out to be 440 nM; in [2], 410 nM; in data set [3], 420 nM.

In the case of `Cc1cc(F)c2c(c1)ncn2-c1ccc(C(=O)NC2CC2)s1`, the inhibition entry in [5] and in [6] was “Active” each time. Further, the CLhep predicted was 11 mL/min/kg in data set [7] and more than 72 mL/min/kg in data set [9]. The IC50 in data set [8] worked out at 7300 nM; in [1], 60 nM; in [2], 36 nM; in data set [3], 95 nM.

Regarding `O=C(NC1CC1)c1ccc(-n2cnc3cc(C(F)(F)F)ccc32)s1`, the inhibition entry in data set [5] and in data set [6] was “Active” in each case. For the same compound, the CLhep predicted in data set [7] was 8 mL/min/kg; in data set [9], more than 72 mL/min/kg. Also, the IC50 was determined as 17200 nM in data set [8], 12 nM in data set [1], 12 nM in [2] and 19 nM in data set [3].

For `CCNC(=O)c1ccc(-n2cnc3ccccc32)s1`, in data set [4], the CC50 at 96 h was more than 62000 nM. Further, the figures for the IC50 in [1], in data set [2] and in data set [3] were 150 nM, 100 nM and 140 nM, respectively.

For the compound `Cc1nc2ccc(C(F)(F)F)cc2n1-c1ccc(C(=O)NC2CC2)s1`, the inhibition entry in data set [5] and in data set [6] was “Active” each time. The CLhep predicted in data set [7] is 8 mL/min/kg; in data set [9], 68 mL/min/kg. Also, the half-inhibitory concentration (IC50) in [1] amounted to 96 nM; in data set [2], 56 nM; in data set [3], 92 nM.

Consider `O=C(NC1CC1)c1ccc(-n2cnc3ccccc32)s1`, for which the CC50 at 96 h in data set [4] is more than 62000 nM. Further, the IC50 came out at 90 nM in data set [1], 80 nM in data set [2] and 60 nM in [3].

Consider `Cc1nc2c(Cl)cc(F)cc2n1-c1ccc(C(=O)NC2CC2)s1`, for which the inhibition result in data set [5] and in [6] was “Active” in each case. In addition, the CLhep predicted was 5 mL/min/kg in data set [7] and 42 mL/min/kg in [9]. Besides, the IC50 was more than 30000 nM in [8], 13 nM in data set [1], 12 nM in data set [2] and 25 nM in data set [3].

On to `Cc1nc2ccc(F)cc2n1-c1ccc(C(=O)NC2CC2)s1`, for which the inhibition result in data set [5] and in data set [6] was “Active” throughout. In addition, the values for the CLhep predicted in [7] and in data set [9] were less than 4 mL/min/kg and more than 72 mL/min/kg, respectively. Moreover, the values for the IC50 in data set [1], in [2] and in data set [3] were 113 nM, 93 nM and 111 nM, respectively.

Consider `Cc1nc2ccc(OC(F)(F)F)cc2n1-c1ccc(C(=O)NC2CC2)s1`, for which the inhibition entry in data set [5] and in data set [6] was “Active” each time. In addition, the CLhep predicted in [7] is 10 mL/min/kg; in [9], 41 mL/min/kg. Also, the IC50 amounted to 53 nM in data set [1], 36 nM in data set [2] and 52 nM in data set [3].

In the case of `Cc1nc2c(F)cccc2n1-c1ccc(C(=O)NC2CC2)s1`, the inhibition result in data set [5] and in data set [6] was “Active” throughout. Besides, the CLhep predicted in [7] is less than 4 mL/min/kg; in data set [9], 37 mL/min/kg. The values for the IC50 in data set [1], in data set [2] and in [3] were 6 nM, 8 nM and 34 nM, respectively.

As for `Cc1nc2c(OCC(F)F)cccc2n1-c1ccc(C(=O)NC2CC2)s1`, the inhibition entry in data set [5] and in data set [6] was “Active” in each case. Moreover, the IC50 came to 113 nM in data set [1], 128 nM in data set [2] and 28 nM in data set [3].

For `O=C(NC1CC1)c1ccc(-n2cnc3c(F)cccc32)s1`, the inhibition entry in data set [5] and in [6] was “Active” throughout. Moreover, the CLhep predicted in [7] was 10 mL/min/kg; in data set [9], more than 72 mL/min/kg. Moreover, the IC50 in [8] was 14900 nM; in [1] it was 8 nM; in data set [2], 17 nM; in data set [3] it was 62 nM.

As for `CCCCNC(=O)c1ccc(-n2cnc3ccccc32)s1`, the 50% inhibitory concentration (IC50) in data set [8] was more than 30000 nM; in data set [1], 7300 nM; in data set [2], more than 20000 nM.

`Cc1ccc2c(c1)nc(C)n2-c1ccc(C(=O)NC2CC2)s1`: the inhibition entry in data set [5] and in data set [6] was “Active” in each case. Also, the results for the CLhep predicted in [7] and in [9] were 8 mL/min/kg and more than 72 mL/min/kg, respectively. In addition, the IC50 in data set [1] worked out at 130 nM; in data set [2] it was 87 nM; in data set [3], 56 nM.

As to `Cc1nc2cc(Cl)ccc2n1-c1ccc(C(=O)NC2CC2)s1`, the inhibition result in data set [5] and in data set [6] was “Active” each time. Moreover, the IC50 in data set [1] is 102 nM; in data set [2] it was 78 nM; in [3], 49 nM.

Turning to `O=C(NC1CCCC1)c1ccc(-n2cnc3ccccc32)s1`, the IC50 in [1] was determined as 5500 nM; in data set [2], 4400 nM; in [3], 2510 nM.

On to `Cc1cc(F)c2ncn(-c3ccc(C(=O)NC4CC4)s3)c2c1`, for which the inhibition entry in [5] and in data set [6] was “Active” throughout. Further, the CLhep predicted in [7] is 10 mL/min/kg; in data set [9], more than 72 mL/min/kg. Also, the IC50 is 3100 nM in data set [8], 4 nM in [1], 4 nM in data set [2] and 17 nM in [3].

Turning to `O=C(NC1CC1)c1ccc(-n2cnc3c(Cl)cc(F)cc32)s1`, the inhibition result in [5] and in [6] was “Active” in each case. For the same compound, the CLhep predicted was 7 mL/min/kg in data set [7] and more than 72 mL/min/kg in [9]. In addition, the half-maximal inhibitory concentration (IC50) in data set [8] is 5600 nM; in [1], 18 nM; in data set [2] it was 8 nM; in data set [3] it was 35 nM.

On to `Cc1cccc2nc(C)n(-c3ccc(C(=O)NC4CC4)s3)c12`, for which the inhibition result in data set [5] and in data set [6] was “Active” throughout. Moreover, the CLhep predicted in data set [7] was 6 mL/min/kg; in data set [9] it was more than 72 mL/min/kg. For the same compound, the IC50 in [1] turned out to be 290 nM; in data set [2], 143 nM; in data set [3], 609 nM.

Take `Cc1cccc2c1nc(C)n2-c1ccc(C(=O)NC2CC2)s1`: the inhibition entry in [5] and in data set [6] was “Active” each time. Besides, the CLhep predicted in data set [7] was 10 mL/min/kg; in [9], 66 mL/min/kg. The IC50 in data set [1] stood at 22 nM; in data set [2], 10 nM; in data set [3] it was 39 nM.

Regarding `Cc1cc(F)c2nc(C)n(-c3ccc(C(=O)NC4CC4)s3)c2c1`, the inhibition result in data set [5] and in data set [6] was “Active” each time. Moreover, the CLhep predicted in data set [7] was 12 mL/min/kg; in data set [9], more than 72 mL/min/kg. Also, the values for the half-maximal inhibitory concentration (IC50) in [1], in data set [2] and in [3] were 17 nM, 10 nM and 32 nM, respectively.

Turning to `Cc1ccc2nc(C)n(-c3ccc(C(=O)NC4CC4)s3)c2c1`, the inhibition result in [5] and in data set [6] was “Active” throughout. Moreover, the CLhep predicted in data set [7] is 10 mL/min/kg; in [9] it was more than 72 mL/min/kg. Also, the IC50 was determined as 74 nM in data set [1], 33 nM in data set [2] and 56 nM in data set [3].

In the case of `CN(C)C(=O)c1ccc(-n2cnc3ccccc32)s1`, the half-maximal inhibitory concentration (IC50) in [1] was more than 40000 nM; in data set [2], more than 40000 nM; in [3], more than 30000 nM.

For the compound `Cc1nc2c(N(C)C)cccc2n1-c1ccc(C(=O)NC2CC2)s1`, the inhibition result in data set [5] and in data set [6] was “Active” each time. Also, the values for the concentration for half-maximal inhibition (IC50) in data set [1], in data set [2] and in data set [3] were 159 nM, 75 nM and 181 nM, respectively.

Consider `O=C(NC1CC1)c1ccc(-n2c(=O)[nH]c3ccccc32)s1`, for which the concentration for half-maximal inhibition (IC50) in [1] is more than 5000 nM; in [2], more than 5000 nM; in data set [3] it was more than 30000 nM.

As to `Cc1nc2c(Cl)cccc2n1-c1ccc(C(=O)NC2CC2)s1`, the inhibition result in data set [5] and in [6] was “Active” each time. Moreover, the CLhep predicted in data set [7] was less than 4 mL/min/kg; in data set [9], 19 mL/min/kg. Besides, the results for the IC50 in data set [1], in data set [2] and in data set [3] were 6 nM, 5 nM and 21 nM, respectively.

Turning to `Cc1nc2c(Br)cccc2n1-c1ccc(C(=O)NC2CC2)s1`, the inhibition result in data set [5] and in data set [6] was “Active” throughout. In addition, the CLhep predicted in data set [7] is 5 mL/min/kg; in [9], 26 mL/min/kg. For the same compound, the figures for the concentration for half-maximal inhibition (IC50) in data set [1], in [2] and in data set [3] were 7 nM, 4 nM and 21 nM, respectively.

In the case of `Cc1nc2cc(C(F)(F)F)ccc2n1-c1ccc(C(=O)NC2CC2)s1`, the inhibition entry in data set [5] and in [6] was “Active” throughout. Also, the values for the CLhep predicted in [7] and in [9] were 4 mL/min/kg and more than 72 mL/min/kg, respectively. Moreover, the 50% inhibitory concentration (IC50) in [1] was determined as 28 nM; in data set [2] it was 20 nM; in data set [3], 28 nM.
